Assay results: PubChem BioAssay AID624095 (The Scripps Research Institute Molecular Screening Center, 2012)
The source made the active and inactive calls.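 How the source made its calls: active means MIC at a fourfold reduction of 10 µM or lower; inactive means MIC at a fourfold reduction above 10 µM.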

What was measured:
[1] = tested on: IMP-1 P. aeruginosa KN20 growth with imipenem, OD600; test: growth inhibition synergy, KN20 P. aeruginosa with imipenem – strain KN20, clinical isolate, powder samples, VIM-2 MBL inhibitor project, late-stage follow-up (AID 624095)
Summary of the method: (§1)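 Test system: log-phase bacterial cells in broth / Buffer or medium: Mueller-Hinton broth with adjusted cations (CAMHB) / Reagent: imipenem in two-fold serial dilutions, orthogonal to compound / Compound: checkerboard two-fold serial dilutions, compound across rows / Incubation: bacterial incubation of at least 18 h, 37 °C, aerobic / Detection: turbidity measured by optical absorbance / Read-out: MIC per CLSI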

[2] = as above; conditions: IMP-1 P. aeruginosa KN20 growth with imipenem, OD600; measured here: max imipenem fold potentiation; stronger effect = higher value
Summary of the method: as §1

Row | Compound | MIC [1] | fold potentiation [2]
1 | CN1CCN(NC(=O)CN2C(=O)/C(=C/c3c(Cl)cccc3Cl)SC2=S)CC1 | > 100 µM (inactive) | –
2 | O=C(CN1C(=O)/C(=C/c2c(Cl)ccc(Cl)c2Cl)SC1=S)NN1CCCCC1 | > 50 µM (inactive) | –
3 | O=C(O)CN1C(=O)/C(=C/c2c(Cl)cccc2Cl)SC1=S | > 100 µM (inactive) | –
4 | O=C(CN1C(=O)/C(=C/c2c(Cl)cccc2Cl)SC1=S)NCc1ccccn1 | > 100 µM (inactive) | –
5 | CN1CCN(NC(=O)CN2C(=O)/C(=C/c3c(Cl)ccc(Cl)c3Cl)SC2=S)CC1 | > 50 µM (inactive) | 2
6 | CN1CCN(NC(=O)CN2C(=O)/C(=C/c3c(F)cccc3C(F)(F)F)SC2=S)CC1 | > 50 µM (inactive) | –
7 | CCN(CC)OC(=O)CN1C(=O)/C(=C/c2c(Cl)cccc2Cl)SC1=S | > 100 µM (inactive) | –
8 | O=C(CN1C(=O)/C(=C/c2c(Cl)ccc(Cl)c2Cl)SC1=S)NCc1ccccn1 | > 50 µM (inactive) | –
9 | CN1CCN(NC(=O)CN2C(=O)/C(=C/c3c(C(F)(F)F)ccc(Cl)c3Cl)SC2=S)CC1 | > 50 µM (inactive) | –
10 | O=C(CN1C(=O)/C(=C/c2c(Cl)cccc2Cl)SC1=S)NN1CCN(Cc2ccccc2)CC1 | > 50 µM (inactive) | –
11 | CC(=O)N1CCN(NC(=O)CN2C(=O)/C(=C/c3c(Cl)cccc3Cl)SC2=S)CC1 | > 50 µM (inactive) | –
12 | O=C(CN1C(=O)/C(=C/c2c(Cl)cccc2Cl)SC1=S)NN1CCN(C(=O)c2ccccc2)CC1 | > 50 µM (inactive) | –
13 | CC(C)(C)OC(=O)N1CCN(NC(=O)CN2C(=O)/C(=C/c3c(Cl)ccc(Cl)c3Cl)SC2=S)CC1 | > 50 µM (inactive) | –
14 | O=C(CN1C(=O)/C(=C/c2c(Cl)cccc2Cl)SC1=S)NN1CCCCC1 | > 100 µM (inactive) | –
15 | CC(C)(C)OC(=O)N1CCN(NC(=O)CN2C(=O)/C(=C/c3c(Cl)cccc3Cl)SC2=S)CC1 | > 100 µM (inactive) | –
16 | O=C(CN1C(=O)/C(=C/c2c(Cl)ccc(Cl)c2Cl)SC1=S)NN1CCNCC1 | > 50 µM (inactive) | –
17 | CN1CCN(NC(=O)CN2C(=O)/C(=C/c3c(F)cccc3Cl)SC2=S)CC1 | > 50 µM (inactive) | 2
18 | CN1CCN(NC(=O)CN2C(=O)/C(=C/c3c(Cl)ccc(C(F)(F)F)c3Cl)SC2=S)CC1 | > 50 µM (inactive) | 2
19 | CC(C)N1CCN(NC(=O)CN2C(=O)/C(=C/c3c(Cl)cccc3Cl)SC2=S)CC1 | > 50 µM (inactive) | –
20 | O=C(O)CN1C(=O)/C(=C/c2c(F)cccc2C(F)(F)F)SC1=S | > 50 µM (inactive) | –
21 | O=C(CN1C(=O)/C(=C/c2c(Cl)cccc2Cl)SC1=S)NN1CCNCC1 | > 50 µM (inactive) | –
22 | CN1CCN(C(=O)CN2C(=O)/C(=C/c3c(Cl)ccc(Cl)c3Cl)SC2=S)CC1 | > 50 µM (inactive) | –
